Laboratory results published in ChEMBL document CHEMBL2177094, “Structure dependence of long-chain [18F]fluorothia fatty acids as myocardial fatty acid oxidation probes” (J Med Chem, 2012).

Tests used:
Muscle tissue [1] = test: Biodistribution in overnight fasted Sprague-Dawley rat muscle aqueous fraction at 0.7 to 1.4 MBq, iv preincubated with POCA for 2 hrs before compound administration measured at 120 mins post treatment by Folch-type extraction method; assay type: ADME, organism-based; conditions: in vivo
Method in brief: (§1)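 Female Sprague-Dawley rats, fasted overnight, under isoflurane (3.5% induction, 1.5% maintenance). [18F] tracer in 0.5–1.0% BSA/saline was given by tail vein. POCA group: 30 mg/kg i.p. 120 min before tracer. About 0.5 g tissue was homogenized and sonicated in chloroform/methanol (2:1) at 0 °C, then 40% urea and 5% H2SO4 were added and spun 10 min at 1,800 g. Aqueous, organic and pellet fractions were counted as % of total.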

Muscle tissue [2] = test: Biodistribution in overnight fasted Sprague-Dawley rat muscle organic fraction at 0.7 to 1.4 MBq, iv at 120 mins by Folch-type extraction method; assay type: ADME, organism-based; conditions: in vivo, 2 h; method in brief: as §1
Liver [3] = test: Drug uptake in overnight fasted Sprague-Dawley rat liver at 9 to 11 MBq, iv at 5 mins by microPET analysis; assay type: ADME, organism-based; conditions: in vivo
Method in brief: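 Female rats fasted overnight, under isoflurane. 18F-labelled tracer (9–11 MBq) given into a tail vein. Dynamic PET acquisition over the upper thorax for 50 min, then a static whole-body scan 55–115 min post-injection. 2–5 rats per tracer.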

Blood [4] = test: Drug uptake in overnight fasted Sprague-Dawley rat blood at 0.7 to 1.4 MBq, iv preincubated with POCA for 2 hrs before compound administration measured at 30 mins post treatment; assay type: ADME, organism-based; conditions: in vivo, 0.5 h
Method in brief: (§2)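 Overnight-fasted female Sprague-Dawley rats under isoflurane received the [18F] tracer in 0.5–1.0% BSA/saline by tail vein. POCA group: 30 mg/kg i.p. 2 h before tracer. Tissues were excised at 30 or 120 min, weighed and gamma-counted with decay correction. Uptake = % dose kg/g, i.e. CPM tissue × body wt (kg) × 100 / (tissue wt (g) × CPM dose). n = 5–6.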

Heart [5] = test: Biodistribution in overnight fasted Sprague-Dawley rat heart aqueous fraction at 0.7 to 1.4 MBq, iv at 120 mins by Folch-type extraction method; assay type: ADME, organism-based; conditions: in vivo, 2 h; method in brief: as §1
Heart [6] = test: Biodistribution in overnight fasted Sprague-Dawley rat heart pellet fraction at 0.7 to 1.4 MBq, iv at 30 mins by Folch-type extraction method; assay type: ADME, organism-based; conditions: in vivo, 0.5 h; method in brief: as §1
Bone = test: Drug uptake in overnight fasted Sprague-Dawley rat bone at 9 to 11 MBq, iv at 55 to 115 mins by microPET analysis; assay type: ADME, organism-based, Bone element; conditions: in vivo
Method in brief: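 Overnight-fasted female Sprague-Dawley rats under isoflurane were scanned by microPET/CT after tail-vein tracer. Dynamic acquisition over the upper thorax ran for 50 min, then a static whole-body scan from 55–115 min p.i. 2–5 rats per tracer; preliminary, representative images.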

Muscle tissue [7] = test: Biodistribution in overnight fasted Sprague-Dawley rat muscle aqueous fraction at 0.7 to 1.4 MBq, iv at 30 mins by Folch-type extraction method; assay type: ADME, organism-based; conditions: in vivo, 0.5 h; method in brief: as §1
Muscle tissue [8] = test: Biodistribution in overnight fasted Sprague-Dawley rat muscle organic fraction at 0.7 to 1.4 MBq, iv at 30 mins by Folch-type extraction method; assay type: ADME, organism-based; conditions: in vivo, 0.5 h; method in brief: as §1
Muscle tissue [9] = test: Biodistribution in overnight fasted Sprague-Dawley rat muscle organic fraction at 0.7 to 1.4 MBq, iv preincubated with POCA for 2 hrs before compound administration measured at 120 mins post treatment by Folch-type extraction method; assay type: ADME, organism-based; conditions: in vivo; method in brief: as §1
Heart [10] = test: Biodistribution in overnight fasted Sprague-Dawley rat heart organic fraction at 0.7 to 1.4 MBq, iv at 120 mins by Folch-type extraction method; assay type: ADME, organism-based; conditions: in vivo, 2 h; method in brief: as §1
Kidney = test: Drug uptake in overnight fasted Sprague-Dawley rat kidney at 0.7 to 1.4 MBq, iv at 30 mins; assay type: ADME, organism-based; conditions: in vivo, 0.5 h
Method in brief: (§3)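 Female rats fasted overnight, under isoflurane (3.5% induction, 1.5% maintenance). 18F-labelled tracer formulated in 0.5–1.0% BSA/saline, injected via tail vein. Tissues harvested at 30 or 120 min, weighed, gamma-counted, decay-corrected. Uptake expressed as % dose kg/g, i.e. tissue CPM × body wt (kg) × 100 / (tissue wt (g) × dose CPM). POCA groups received 30 mg/kg i.p. 2 h before tracer. n = 5–6.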

Heart [11] = test: Biodistribution in overnight fasted Sprague-Dawley rat heart aqueous fraction at 0.7 to 1.4 MBq, iv preincubated with POCA for 2 hrs before compound administration measured at 30 mins post treatment by Folch-type extraction method; assay type: ADME, organism-based; conditions: in vivo, 0.5 h; method in brief: as §1
Liver [12] = test: Biodistribution in overnight fasted Sprague-Dawley rat liver organic fraction at 0.7 to 1.4 MBq, iv preincubated with POCA for 2 hrs before compound administration measured at 30 mins post treatment by Folch-type extraction method; assay type: ADME, organism-based; conditions: in vivo, 0.5 h; method in brief: as §1
Muscle tissue [13] = test: Drug uptake in overnight fasted Sprague-Dawley rat muscle at 0.7 to 1.4 MBq, iv at 120 mins; assay type: ADME, organism-based; conditions: in vivo, 2 h; method in brief: as §3
Heart [14] = test: Drug uptake in overnight fasted Sprague-Dawley rat heart at 0.7 to 1.4 MBq, iv at 30 mins; assay type: ADME, organism-based; conditions: in vivo, 0.5 h; method in brief: as §3
Heart [15] = test: Drug uptake in overnight fasted Sprague-Dawley rat heart at 0.7 to 1.4 MBq, iv preincubated with POCA for 2 hrs before compound administration measured at 120 mins post treatment; assay type: ADME, organism-based; conditions: in vivo; method in brief: as §3
Blood [16] = test: Drug uptake in overnight fasted Sprague-Dawley rat blood at 0.7 to 1.4 MBq, iv preincubated with POCA for 2 hrs before compound administration measured at 120 mins post treatment; assay type: ADME, organism-based; conditions: in vivo; method in brief: as §2
Liver [17] = test: Biodistribution in overnight fasted Sprague-Dawley rat liver aqueous fraction at 0.7 to 1.4 MBq, iv at 120 mins by Folch-type extraction method; assay type: ADME, organism-based; conditions: in vivo, 2 h; method in brief: as §1
Heart [18] = test: Biodistribution in overnight fasted Sprague-Dawley rat heart organic fraction at 0.7 to 1.4 MBq, iv preincubated with POCA for 2 hrs before compound administration measured at 120 mins post treatment by Folch-type extraction method; assay type: ADME, organism-based; conditions: in vivo; method in brief: as §1
Muscle tissue [19] = test: Drug uptake in overnight fasted Sprague-Dawley rat muscle at 0.7 to 1.4 MBq, iv preincubated with POCA for 2 hrs before compound administration measured at 120 mins post treatment; assay type: ADME, organism-based; conditions: in vivo; method in brief: as §3
Heart [20] = test: Drug uptake in overnight fasted Sprague-Dawley rat heart at 0.7 to 1.4 MBq, iv at 120 mins; assay type: ADME, organism-based; conditions: in vivo, 2 h; method in brief: as §2
Liver [21] = test: Drug uptake in overnight fasted Sprague-Dawley rat liver at 0.7 to 1.4 MBq, iv preincubated with POCA for 2 hrs before compound administration measured at 30 mins post treatment; assay type: ADME, organism-based; conditions: in vivo, 0.5 h; method in brief: as §3
Liver [22] = test: Drug uptake in overnight fasted Sprague-Dawley rat liver at 0.7 to 1.4 MBq, iv at 30 mins; assay type: ADME, organism-based; conditions: in vivo, 0.5 h; method in brief: as §3
Heart [23] = test: Biodistribution in overnight fasted Sprague-Dawley rat heart pellet fraction at 0.7 to 1.4 MBq, iv preincubated with POCA for 2 hrs before compound administration measured at 30 mins post treatment by Folch-type extraction method; assay type: ADME, organism-based; conditions: in vivo, 0.5 h; method in brief: as §1
Liver [24] = test: Biodistribution in overnight fasted Sprague-Dawley rat liver organic fraction at 0.7 to 1.4 MBq, iv at 120 mins by Folch-type extraction method; assay type: ADME, organism-based; conditions: in vivo, 2 h; method in brief: as §1
Heart [25] = test: Biodistribution in overnight fasted Sprague-Dawley rat heart pellet fraction at 0.7 to 1.4 MBq, iv at 120 mins by Folch-type extraction method; assay type: ADME, organism-based; conditions: in vivo, 2 h; method in brief: as §1
Liver [26] = test: Biodistribution in overnight fasted Sprague-Dawley rat liver pellet fraction at 0.7 to 1.4 MBq, iv at 30 mins by Folch-type extraction method; assay type: ADME, organism-based; conditions: in vivo, 0.5 h; method in brief: as §1
Liver [27] = test: Biodistribution in overnight fasted Sprague-Dawley rat liver organic fraction at 0.7 to 1.4 MBq, iv at 30 mins by Folch-type extraction method; assay type: ADME, organism-based; conditions: in vivo, 0.5 h; method in brief: as §1

Row | SMILES | Drug uptake (Muscle tissue [1]) [%] | Drug uptake (Muscle tissue [2]) [%] | Drug uptake (Liver [3]) | Drug uptake (Blood [4]) [%IDKg/g] | Drug uptake (Heart [5]) [%] | Drug uptake (Heart [6]) [%] | Drug uptake (Bone) | Drug uptake (Muscle tissue [7]) [%] | Drug uptake (Muscle tissue [8]) [%] | Drug uptake (Muscle tissue [9]) [%] | Drug uptake (Heart [10]) [%] | Drug uptake (Kidney) [%IDKg/g] | Drug uptake (Heart [11]) [%] | Drug uptake (Liver [12]) [%] | Drug uptake (Muscle tissue [13]) [%IDKg/g] | Drug uptake (Heart [14]) [%IDKg/g] | Drug uptake (Heart [15]) [%IDKg/g] | Drug uptake (Blood [16]) [%IDKg/g] | Drug uptake (Liver [17]) [%] | Drug uptake (Heart [18]) [%] | other results
1 | O=C(O)CCCCSCCCCCCCCCCCC[18F] | 9.3 | 39.74 | Active | 0.051 | 4.03 | 70.16 | Active | 16.49 | 44.55 | 59.27 | 28.56 | 0.2095 | 3.84 | 54.88 | 0.0263 | 0.4413 | 0.2288 | 0.0271 | 10.15 | 74.2 | Drug uptake (Muscle tissue [19]): 0.0599 %IDKg/g; Drug uptake (Heart [20]): 0.2815 %IDKg/g; Drug uptake (Liver [21]): 0.8492 %IDKg/g; Drug uptake (Liver [22]): 1.126 %IDKg/g; Drug uptake (Heart [23]): 32.16%; Drug uptake (Liver [24]): 35.26%; Drug uptake (Heart [25]): 67.39%; Drug uptake (Liver [26]): 44.72%; Drug uptake (Liver [27]): 45.61%
2 | O=C(O)CCSCCCCCCCCCCCCCC[18F] | 9.12 | 48.9 | Active | 0.051 | 2.39 | 78.72 | Active | 28.99 | 38.77 | 58.25 | 26.14 | 0.1872 | 7.73 | 51.76 | 0.0181 | 0.314 | 0.1025 | 0.0125 | 8.18 | 74.91 | Drug uptake (Muscle tissue [19]): 0.0197 %IDKg/g; Drug uptake (Heart [20]): 0.2144 %IDKg/g; Drug uptake (Liver [21]): 0.4064 %IDKg/g; Drug uptake (Liver [22]): 0.6292 %IDKg/g; Drug uptake (Heart [23]): 24.67%; Drug uptake (Liver [24]): 55.69%; Drug uptake (Heart [25]): 71.45%; Drug uptake (Liver [26]): 32.97%; Drug uptake (Liver [27]): 51.66%
3 | O=C(O)CCSCCCCCCCCCCCC[18F] | 19.16 | 34 | Active | 0.0633 | 4.17 | 58.8 | Active | 23.24 | 33.56 | 48.14 | 18.88 | 0.209 | 15.28 | 41.68 | 0.0109 | 0.589 | 0.1042 | 0.0392 | 5.32 | 67.98 | Drug uptake (Muscle tissue [19]): 0.0298 %IDKg/g; Drug uptake (Heart [20]): 0.1069 %IDKg/g; Drug uptake (Liver [21]): 0.6197 %IDKg/g; Drug uptake (Liver [22]): 0.899 %IDKg/g; Drug uptake (Heart [23]): 32.81%; Drug uptake (Liver [24]): 31.39%; Drug uptake (Heart [25]): 76.93%; Drug uptake (Liver [26]): 38.21%; Drug uptake (Liver [27]): 48.25%
4 | O=C(O)CCSCCCC/C=C\CCCCCCCC[18F] | 11.37 | 21.98 | Active | 0.0606 | 1.86 | 88.67 | Active | 18.79 | 21.75 | 53.25 | 9.34 | 0.2035 | 10.15 | 58.8 | 0.0171 | 0.7028 | 0.076 | 0.0141 | 5.68 | 66.66 | Drug uptake (Muscle tissue [19]): 0.0216 %IDKg/g; Drug uptake (Heart [20]): 0.8164 %IDKg/g; Drug uptake (Liver [21]): 0.8162 %IDKg/g; Drug uptake (Liver [22]): 1.1847 %IDKg/g; Drug uptake (Heart [23]): 23.8%; Drug uptake (Liver [24]): 34.75%; Drug uptake (Heart [25]): 88.78%; Drug uptake (Liver [26]): 71.69%; Drug uptake (Liver [27]): 19.87%
